In ChEMBL document CHEMBL3091448, “Identification of potent and selective cathepsin S inhibitors containing different central cyclic scaffolds” (J Med Chem, 2013):

Tests used:
[1] = molecular target: Procathepsin L (Homo sapiens, UniProt P07711); assay: Inhibition of human cathepsin-L using Z-Val-Val-Arg-AMC as substrate up to 20 mins by fluorescence assay
Procedure, shortened: (§1)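 Fluorogenic quenched-peptide cleavage assay. Enzymes at 1 nM in 100 mM potassium phosphate pH 6.5, 5 mM EDTA-Na, 0.001% Triton X-100 and 5 mM DTT. Enzyme was added to the compound dilutions, then 20 μM substrate started the reaction: Z-Val-Val-Arg-AMC, or Z-Leu-Arg-AMC for CatK. Fluorescence (ex 360/em 465 nm) was read over 20 min. IC50 is the mean of ≥2 independent experiments.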

[2] = molecular target: Cathepsin B (Homo sapiens, UniProt P07858); assay: Inhibition of human cathepsin-B using Z-Val-Val-Arg-AMC as substrate up to 20 mins by fluorescence assay; procedure, shortened: as §1
[3] = Effective permeability of the compound by PAMPA; format: ADME; conditions: read-out: Peff
[4] = test system: A20; assay: Inhibition of ovalbumin-induced antigen presentation in mouse A20 cells treated 1 hr before ovalbumin addition incubated for 16 hrs followed by co-cultured with DO10.10 T-cell hybridoma cells for 24 hrs assessed as IL-2 production by luminex single-bead analysis; format: functional, cell-based
Procedure, shortened: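 A20 cells were seeded at 3 × 10⁵/mL and preincubated with compound for 1 h. Ovalbumin was then added (5 mg/mL final) for 16 h. Cells were washed three times with PBS, then DO10.10 T-cell hybridoma cells (2 × 10⁵/mL) were added. After 24 h, IL-2 was quantified by Luminex single-bead assay using two anti-IL-2 antibodies. IC50 is the mean of ≥2 independent experiments.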

[5] = molecular target: T1, Cathepsin K (Homo sapiens, UniProt P43235); assay: Inhibition of human cathepsin-K using Z-Leu-Arg-AMC as substrate up to 20 mins by fluorescence assay; procedure, shortened: as §1
T1 sequence (P43235 whole entry): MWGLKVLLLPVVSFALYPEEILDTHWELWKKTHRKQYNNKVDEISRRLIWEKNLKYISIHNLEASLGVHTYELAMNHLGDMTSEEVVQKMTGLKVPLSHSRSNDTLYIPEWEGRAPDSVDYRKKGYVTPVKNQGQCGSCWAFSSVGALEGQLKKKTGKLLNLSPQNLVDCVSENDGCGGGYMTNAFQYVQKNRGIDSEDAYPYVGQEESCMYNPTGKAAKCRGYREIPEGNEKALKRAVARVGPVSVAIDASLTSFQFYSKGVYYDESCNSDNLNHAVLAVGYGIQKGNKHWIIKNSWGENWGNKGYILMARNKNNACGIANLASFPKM

[6] = molecular target: Cathepsin S (Homo sapiens, UniProt P25774); assay: Inhibition of human cathepsin-S using Z-Val-Val-Arg-AMC as substrate up to 20 mins by fluorescence assay; procedure, shortened: as §1
[7] = molecular target: Cathepsin S (Mus musculus, UniProt O70370); assay: Inhibition of mouse cathepsin-S using Z-Val-Val-Arg-AMC as substrate up to 20 mins by fluorescence assay; procedure, shortened: as §1
[8] = test system: Mus musculus; assay: Reduction of ovalbumin-induced IL-2 production in po dosed DO10.11 transgenic BALB/c mouse administered 30 mins before ovalbumin challenge measured after 4 hrs by luminex single-bead analysis; format: functional
Procedure, shortened: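 DO10.11 BALB/c mice carrying a transgenic ovalbumin-peptide TCR were dosed orally with compound, then challenged iv with 1.0 mg low-endotoxin ovalbumin. Plasma IL-2 was measured at 4 h by Luminex bead assay using two anti-IL-2 antibodies. Groups had n = 8, and reduction was expressed versus the ovalbumin challenge group (ANOVA with Dunnett test).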

[9] = Oral bioavailability in C57Bl/6 mouse at 9 mg/kg; format: ADME, organism-based; conditions: in vivo
Procedure, shortened: (§2)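 Male C57Bl/6 mice, 8 weeks old, 24−29 g. Dosing was by oral gavage at 9 mg/kg as an aqueous microsuspension in gelatin/NaCl (7.5%/0.62%), or by iv bolus at 2 mg/kg in aqueous NaCl/30% 1-methyl-2-pyrrolidone. Terminal blood (n = 2 per time point) was collected into EDTA tubes and spun at 4 °C to obtain plasma. Plasma levels were measured by LC−MS/MS after acetonitrile precipitation. Values are the mean of two experiments.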

[10] = Volume of distribution at steady state in C57Bl/6 mouse at 2 mg/kg, iv and 9 mg/kg, po; format: ADME, organism-based; conditions: in vivo, read-out: Vdss; procedure, shortened: as §2
[11] = Clearance in C57Bl/6 mouse at 2 mg/kg, iv and 9 mg/kg, po; format: ADME, organism-based; conditions: in vivo; procedure, shortened: as §2
[12] = Half life in C57Bl/6 mouse at 9 mg/kg, po; format: ADME, organism-based; parameters: dose 9 mg/kg, route oral; conditions: in vivo; procedure, shortened: as §2
[13] = test system: Mus musculus; assay: Dose normalized AUC in C57Bl/6 mouse at 9 mg/kg, po; format: ADME, organism-based; parameters: dose 9 mg/kg, route oral; conditions: in vivo; procedure, shortened: as §2
[14] = Half life in C57Bl/6 mouse at 2 mg/kg, iv; format: ADME, organism-based; parameters: dose 2 mg/kg, route intravenous; conditions: in vivo; procedure, shortened: as §2
[15] = test system: Mus musculus; assay: Dose normalized AUC in C57Bl/6 mouse at 2 mg/kg, iv; format: ADME, organism-based; parameters: dose 2 mg/kg, route intravenous; conditions: in vivo; procedure, shortened: as §2
[16] = Metabolic stability in NMRI mouse plasma assessed as compound remaining at 1000 ng/mL after 4 hrs; format: ADME, cell-free; conditions: read-out: Stability
Procedure, shortened: (§3)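 Heparinized pooled NMRI mouse plasma was spiked with compound at 1000 ng/mL and incubated at 37 °C in an orbital shaker. Aliquots (n = 3 per time point) were taken at 2 min, 1 h and 4 h and analysed by LC−MS/MS.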

[17] = test system: Plasma; assay: Metabolic stability in human plasma assessed as compound remaining at 1000 ng/mL after 5 hrs; format: ADME, cell-free
[18] = organism: Homo sapiens; assay: Selectivity ratio of IC50 for human cathepsin-K to IC50 for human cathepsin-S
[19] = Drug degradation in NMRI mouse plasma at 1000 ng/mL after 4 hrs; format: ADME, cell-free; conditions: read-out: Drug degradation; procedure, shortened: as §3

Procathepsin L, sequence (P07711 whole entry): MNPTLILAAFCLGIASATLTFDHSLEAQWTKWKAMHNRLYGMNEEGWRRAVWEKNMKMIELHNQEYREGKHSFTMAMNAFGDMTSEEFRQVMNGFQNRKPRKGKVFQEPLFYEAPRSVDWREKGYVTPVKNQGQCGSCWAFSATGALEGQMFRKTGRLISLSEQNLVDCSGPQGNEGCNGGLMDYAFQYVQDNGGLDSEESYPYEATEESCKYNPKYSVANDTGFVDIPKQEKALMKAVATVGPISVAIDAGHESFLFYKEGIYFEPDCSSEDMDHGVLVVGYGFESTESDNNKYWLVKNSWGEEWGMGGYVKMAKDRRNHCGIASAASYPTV
Cathepsin S (Mus musculus, UniProt O70370), sequence (O70370 whole entry): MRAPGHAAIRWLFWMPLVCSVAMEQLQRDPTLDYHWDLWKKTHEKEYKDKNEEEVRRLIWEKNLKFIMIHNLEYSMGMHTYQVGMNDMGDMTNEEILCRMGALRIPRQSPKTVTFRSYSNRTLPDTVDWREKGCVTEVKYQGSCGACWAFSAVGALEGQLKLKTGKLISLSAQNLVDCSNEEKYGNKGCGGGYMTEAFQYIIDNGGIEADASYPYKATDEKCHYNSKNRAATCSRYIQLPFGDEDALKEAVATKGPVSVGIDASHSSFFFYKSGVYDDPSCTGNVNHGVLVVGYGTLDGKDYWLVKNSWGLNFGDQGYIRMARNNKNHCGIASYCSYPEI
Cathepsin S (Homo sapiens, UniProt P25774), sequence (P25774 whole entry): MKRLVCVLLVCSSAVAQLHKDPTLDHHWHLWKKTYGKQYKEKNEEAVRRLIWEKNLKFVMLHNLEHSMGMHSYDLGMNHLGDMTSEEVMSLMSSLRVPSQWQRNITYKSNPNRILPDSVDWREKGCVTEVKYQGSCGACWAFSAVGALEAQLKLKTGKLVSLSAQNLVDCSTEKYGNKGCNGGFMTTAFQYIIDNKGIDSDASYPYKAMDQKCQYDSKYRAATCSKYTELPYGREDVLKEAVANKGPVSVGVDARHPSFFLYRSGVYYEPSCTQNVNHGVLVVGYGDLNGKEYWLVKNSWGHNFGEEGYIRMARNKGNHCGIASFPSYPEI

| Compound | IC50 [1] [nM] | IC50 [2] [nM] | IC50 [4] [nM] | IC50 [5] [nM] | IC50 [6] [nM] | also measured |
| --- | --- | --- | --- | --- | --- | --- |
| CC1CCN(C(=O)[C@@H]2C[C@H](S(=O)(=O)c3ccccc3)C[C@H]2C(=O)NC2(C#N)CC2)CC1 | 1900 | 700 | 2 | > 25000 | – | Papp [3]: 4.6 ×10⁻⁶ cm/s |
| CN(C)C(=O)[C@@H]1C[C@H](S(=O)(=O)c2ccccc2)C[C@H]1C(=O)NC1(C#N)CC1 | 24900 | 22900 | 91 | > 25000 | 6 | – |
| CC(C)(C#N)NC(=O)[C@@H]1C[C@@H](S(=O)(=O)c2ccccc2)C[C@H]1C(=O)N1CCOCC1 | > 25000 | > 25000 | 43 | > 25000 | 3 | – |
| N#CC1(NC(=O)[C@@H]2C[C@@H](S(=O)(=O)c3ccccc3)C[C@H]2C(=O)Nc2ccc(F)cc2)CC1 | > 25000 | > 25000 | 391 | > 25000 | 26 | – |
| N#CC1(NC(=O)[C@@H]2C[C@@H](S(=O)(=O)c3ccccc3)CN2C(=O)c2ccccc2)CC1 | > 25000 | > 25000 | 217 | > 25000 | 13 | IC50 [7]: 29 nM |
| CC(=O)N1C[C@H](S(=O)(=O)c2ccccc2Cl)C[C@H]1C(=O)NC1(C#N)CC1 | 29700 | 47600 | 19 | > 25000 | 1 | Activity [8]: Dose-dependent effect; ED50 [8]: 5 mg/kg; bioavailability [9]: 53%; Vd [10]: 0.5 L/kg; clearance [11]: 29 mL/min/kg; half-life [12]: 30 min; AUC/dose [13]: 309 ng·h/mL; half-life [14]: 18 min; AUC/dose [15]: 581 ng·h/mL; remaining at 4 h, 1000 ng/mL [16]: 72%; Stability [17]: Stable; IC50 [7]: 2 nM |
| N#CC1(NC(=O)[C@@H]2C[C@@H](S(=O)(=O)c3ccccc3)C[C@H]2C(=O)N2CC3(COC3)C2)CC1 | 22200 | 29700 | 248 | > 25000 | – | – |
| N#CC1(NC(=O)[C@@H]2C[C@@H](S(=O)(=O)c3ccccc3)C[C@H]2C(=O)N2CCC2)CC1 | 33600 | 39400 | 44 | > 25000 | 10 | – |
| N#CCNC(=O)[C@@H]1CN(S(=O)(=O)c2ccccc2C(F)(F)F)C[C@H]1C(=O)N1CCOCC1 | – | – | 118 | > 25000 | 18 | Ratio IC50 [18]: > 1000 |
| N#CCNC(=O)[C@@H]1CN(S(=O)(=O)c2ccccc2)C[C@H]1C(=O)N1CCOCC1 | – | – | 4240 | > 25000 | 271 | Ratio IC50 [18]: > 90 |
| N#CC1(NC(=O)[C@@H]2C[C@@H](S(=O)(=O)c3ccccc3)C[C@H]2C(=O)N2CCOCC2)CCC1 | > 25000 | > 25000 | 236 | > 25000 | – | – |
| N#CCNC(=O)[C@@H]1CC(F)(F)C[C@H]1C(=O)N1CCOCC1 | – | – | 925 | 855 | 830 | Ratio IC50 [18]: 1 |
| N#CCNC(=O)[C@@H]1C[C@@H](S(=O)(=O)c2ccccc2)C[C@H]1C(=O)N1CCOCC1 | 11700 | 6200 | 23 | 15500 | 0.7 | bioavailability [9]: 18%; Vd [10]: 0.5 L/kg; clearance [11]: 39 mL/min/kg; half-life [12]: 54 min; AUC/dose [13]: 77 ng·h/mL; half-life [14]: 18 min; AUC/dose [15]: 427 ng·h/mL; remaining at 4 h, 1000 ng/mL [16]: 99%; Stability [17]: Stable; IC50 [7]: 1 nM; Ratio IC50 [18]: > 20000 |
| N#CCNC(=O)[C@@H]1C[C@@H](S(=O)(=O)c2ccccc2C(F)(F)F)C[C@H]1C(=O)N1CCOCC1 | – | – | 2 | > 25000 | – | Ratio IC50 [18]: > 20000 |
| COc1ccc(C(C#N)NC(=O)[C@@H]2CCCC[C@@H]2NC(=O)/C=C/c2ccccc2)cc1OC (some centres not stated) | – | – | – | 16 | 640 | – |
| N#CC1(NC(=O)[C@@H]2C[C@@H](S(=O)(=O)c3ccccc3)C[C@H]2C(=O)N2CC(O)C2)CC1 | 16200 | 63300 | 572 | > 25000 | 7 | – |
| N#CCNC(=O)[C@@H]1CN(S(=O)(=O)c2ccccc2Cl)C[C@H]1C(=O)N1CCOCC1 | – | – | 208 | > 25000 | 12 | Ratio IC50 [18]: > 1000 |
| N#CC1(NC(=O)[C@@H]2C[C@@H](S(=O)(=O)c3ccccc3)C[C@H]2C(=O)N2CCNCC2)CC1 | 2600 | 13300 | 1340 | > 25000 | – | – |
| CN1CCN(C(=O)[C@@H]2C[C@H](S(=O)(=O)c3ccccc3)C[C@H]2C(=O)NC2(C#N)CC2)CC1 | 4700 | 6400 | 17 | > 25000 | 2 | – |
| N#CC1(NC(=O)[C@@H]2C[C@@H](S(=O)(=O)c3ccccc3Cl)CN2C(=O)C2CCCCC2)CC1 | 8300 | – | 2 | > 25000 | 0.3 | metabolised at 4 h, 1000 ng/mL [19]: > 90%; IC50 [7]: 0.2 nM |
| N#CC1(NC(=O)[C@@H]2C[C@@H](S(=O)(=O)c3ccccc3)C[C@H]2C(=O)N2CCC(O)CC2)CC1 | 4600 | 5700 | 371 | > 25000 | – | Papp [3]: 0.2 ×10⁻⁶ cm/s |
| C[C@@H]1CN(C(=O)[C@@H]2C[C@H](S(=O)(=O)c3ccccc3)C[C@H]2C(=O)NC2(C#N)CC2)C[C@H](C)O1 | 2700 | 3200 | 1 | > 25000 | – | – |
| N#CC1(NC(=O)[C@@H]2C[C@@H](S(=O)(=O)c3ccccc3)C[C@H]2C(=O)N2CCOCC2)CC1 | 12200 | 8500 | 12 | 29700 | – | – |
| N#CC1(NC(=O)[C@@H]2C[C@@H](S(=O)(=O)c3ccccc3)C[C@H]2C(=O)N2CC3CCC(C2)O3)CC1 | 4100 | 13100 | 16 | > 25000 | 1 | – |
| N#CC1(NC(=O)[C@@H]2C[C@@H](S(=O)(=O)c3ccccc3)C[C@H]2C(=O)N2CCCC2)CC1 | 17000 | 7100 | 29 | > 25000 | 2 | – |
| N#CCNC(=O)[C@@H]1C[C@@H](S(=O)(=O)c2ccccc2Cl)C[C@H]1C(=O)N1CCOCC1 | – | – | 3 | > 25000 | – | Ratio IC50 [18]: > 20000 |
| N#CC1(NC(=O)[C@@H]2C[C@@H](S(=O)(=O)c3ccccc3)C[C@H]2C(=O)N2CCCCC2)CC1 | 4200 | 3600 | 5 | > 25000 | – | – |
| N#CC1(NC(=O)[C@@H]2C[C@@H](S(=O)(=O)c3ccccc3)C[C@H]2C(=O)N2CCS(=O)(=O)CC2)CC1 | 15800 | 38000 | 816 | > 25000 | 4 | Papp [3]: 0.2 ×10⁻⁶ cm/s |
| N#CCNC(=O)[C@@H]1C[C@@H](S(=O)(=O)CC2CC2)C[C@H]1C(=O)N1CCOCC1 | – | – | 4510 | > 25000 | – | Ratio IC50 [18]: > 100 |
